ChEMBL document CHEMBL3860041, “Synthesis, biological evaluation and molecular modeling study of some new methoxylated 2-benzylthio-quinazoline-4(3H)-ones as nonclassical antifolates” (Bioorg Med Chem Lett, 2016)

Legend:
Dihydrofolate reductase = target: T1, Dihydrofolate reductase (Bos taurus, UniProt P00376); assay: Inhibition of bovine liver DHFR preincubated for 2 mins followed by addition of FH2 as substrate and NADPH
T1 sequence (P00376 whole entry): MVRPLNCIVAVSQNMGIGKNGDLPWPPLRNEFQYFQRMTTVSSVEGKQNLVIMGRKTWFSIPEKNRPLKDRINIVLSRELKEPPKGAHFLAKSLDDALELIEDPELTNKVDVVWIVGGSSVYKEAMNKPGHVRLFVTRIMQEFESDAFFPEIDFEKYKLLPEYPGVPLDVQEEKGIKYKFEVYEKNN

[1] = Growth inhibition of human K562 cells at 10 uM after 48 hrs by SRB assay relative to control; assay type: functional; details: K562, 48 h, read-out: GI
Procedure, shortened: (§1)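 NCI 60-cell-line panel, nine tumor subpanels; compounds tested at a single dose of 10 μM in the primary screen.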

[2] = Growth inhibition of human NCI-H23 cells at 10 uM after 48 hrs by SRB assay relative to control; assay type: functional; details: NCI-H23, 48 h, read-out: GI; procedure, shortened: as §1
[3] = Growth inhibition of human NCI-322M cells at 10 uM after 48 hrs by SRB assay relative to control; assay type: functional; details: read-out: GI; procedure, shortened: as §1
[4] = Growth inhibition of human NCI-H460 cells at 10 uM after 48 hrs by SRB assay relative to control; assay type: functional; details: NCI-H460, 48 h, read-out: GI; procedure, shortened: as §1
[5] = Growth inhibition of human HCC2998 cells at 10 uM after 48 hrs by SRB assay relative to control; assay type: functional; details: HCC 2998, 48 h, read-out: GI; procedure, shortened: as §1
[6] = Growth inhibition of human HCT116 cells at 10 uM after 48 hrs by SRB assay relative to control; assay type: functional; details: HCT-116, 48 h, read-out: GI; procedure, shortened: as §1
[7] = Growth inhibition of human SW620 cells at 10 uM after 48 hrs by SRB assay relative to control; assay type: functional; details: SW-620, 48 h, read-out: GI
Procedure, shortened: (§2)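 Primary screen across the full NCI 60 human tumour cell line panel, which covers nine tumour subpanels. A single dose of 10 μM was applied to each line, and growth was recorded for each cell line.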

[8] = Growth inhibition of human SF539 cells at 10 uM after 48 hrs by SRB assay relative to control; assay type: functional; details: SF-539, 48 h, read-out: GI; procedure, shortened: as §1
[9] = Growth inhibition of human U251 cells at 10 uM after 48 hrs by SRB assay relative to control; assay type: functional; details: U-251, 48 h, read-out: GI; procedure, shortened: as §2
[10] = Growth inhibition of human LOXIMVI cells at 10 uM after 48 hrs by SRB assay relative to control; assay type: functional; details: LOX IMVI, read-out: GI; procedure, shortened: as §1
[11] = Growth inhibition of human MALME-3M cells at 10 uM after 48 hrs by SRB assay relative to control; assay type: functional; details: read-out: GI; procedure, shortened: as §1
[12] = Growth inhibition of human SK-MEL-2 cells at 10 uM after 48 hrs by SRB assay relative to control; assay type: functional; details: SK-MEL-2, 48 h, read-out: GI; procedure, shortened: as §2
[13] = Growth inhibition of human SK-MEL-28 cells at 10 uM after 48 hrs by SRB assay relative to control; assay type: functional; details: SK-MEL-28, 48 h, read-out: GI; procedure, shortened: as §2
[14] = Growth inhibition of human UACC257 cells at 10 uM after 48 hrs by SRB assay relative to control; assay type: functional; details: UACC-257, 48 h, read-out: GI; procedure, shortened: as §2
[15] = Growth inhibition of human UACC62 cells at 10 uM after 48 hrs by SRB assay relative to control; assay type: functional; details: UACC-62, 48 h, read-out: GI; procedure, shortened: as §2
[16] = Growth inhibition of human OVCAR3 cells at 10 uM after 48 hrs by SRB assay relative to control; assay type: functional; details: OVCAR-3, 48 h, read-out: GI; procedure, shortened: as §1
[17] = Growth inhibition of human NCI/ADR-RES cells at 10 uM after 48 hrs by SRB assay relative to control; assay type: functional; details: read-out: GI; procedure, shortened: as §1
[18] = Growth inhibition of human A498 cells at 10 uM after 48 hrs by SRB assay relative to control; assay type: functional; details: A498, 48 h, read-out: GI; procedure, shortened: as §1
[19] = Growth inhibition of human ACHN cells at 10 uM after 48 hrs by SRB assay relative to control; assay type: functional; details: read-out: GI; procedure, shortened: as §1
[20] = Growth inhibition of human Caki1 cells at 10 uM after 48 hrs by SRB assay relative to control; assay type: functional; details: CAKI-1, 48 h, read-out: GI; procedure, shortened: as §1
[21] = Growth inhibition of human RXF393 cells at 10 uM after 48 hrs by SRB assay relative to control; assay type: functional; details: RXF 393, 48 h, read-out: GI; procedure, shortened: as §1
[22] = Growth inhibition of human SN12C cells at 10 uM after 48 hrs by SRB assay relative to control; assay type: functional; details: read-out: GI; procedure, shortened: as §2
[23] = Growth inhibition of human PC3 cells at 10 uM after 48 hrs by SRB assay relative to control; assay type: functional; details: PC-3, 48 h, read-out: GI; procedure, shortened: as §1
[24] = Growth inhibition of human Hs 578T cells at 10 uM after 48 hrs by SRB assay relative to control; assay type: functional; details: read-out: GI; procedure, shortened: as §1
[25] = Growth inhibition of human BT549 cells at 10 uM after 48 hrs by SRB assay relative to control; assay type: functional; details: BT-549, 48 h, read-out: GI; procedure, shortened: as §1
[26] = Growth inhibition of human T47D cells at 10 uM after 48 hrs by SRB assay relative to control; assay type: functional; details: read-out: GI; procedure, shortened: as §2
Cancer cell lines [27] = assay: Potency index, ratio of 5-fluorouracil GI50 to compound GI50 for human breast cancer cells; assay type: functional
Procedure, shortened: (§3)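 GI50 for each cell line came from NCI panel testing over a 5-log dose range, with 5-fluorouracil tested alongside as the reference drug. The index relates the 5-fluorouracil GI50 to the compound GI50 within each tumour subpanel.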

Cancer cell lines [28] = assay: Potency index, ratio of 5-fluorouracil GI50 to compound GI50 for human prostate cancer cells; assay type: functional; procedure, shortened: as §3
Melanoma cell = assay: Potency index, ratio of 5-fluorouracil GI50 to compound GI50 for human melanoma cells; assay type: functional; procedure, shortened: as §3
Cancer cell lines [29] = assay: Potency index, ratio of 5-fluorouracil GI50 to compound GI50 for human colon cancer cells; assay type: functional; procedure, shortened: as §3
Cancer cell lines [30] = assay: Potency index, ratio of 5-fluorouracil GI50 to compound GI50 for human non-small cell lung cancer cells; assay type: functional; procedure, shortened: as §3
Leukemia cell = assay: Potency index, ratio of 5-fluorouracil GI50 to compound GI50 for human leukemia cells; assay type: functional; procedure, shortened: as §3
[31] = Growth inhibition of human CNS cancer cells after 48 hrs by SRB assay; assay type: functional; details: Cancer cell lines
Procedure, shortened: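 Five-log dose range against NCI tumor cell lines, monitoring GI50, TGI and LC50 for each cell line; MG-MID values derived across the panel; 5-fluorouracil positive control.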

[32] = Growth inhibition of human leukemia cells after 48 hrs by SRB assay; assay type: functional; details: Leukemia cell
Procedure, shortened: (§4)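 Follow-up NCI panel testing over a 5-log dose range for each cell line. GI50, TGI and LC50 were monitored, with 5-fluorouracil run as the positive control. Values are grouped by tumour subpanel.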

[33] = Growth inhibition of human ovarian cancer cells after 48 hrs by SRB assay; assay type: functional; details: Cancer cell lines; procedure, shortened: as §4

COc1ccccc1-n1c(SCc2cc(OC)c(OC)c(OC)c2)nc2ccc(Cl)cc2c1=O
IC50 (Dihydrofolate reductase): 0.1 µM | inhibition of growth at 10 µM [1]: 87.3% | inhibition of growth at 10 µM [2]: 63.9% | inhibition of growth at 10 µM [3]: 44.9% | inhibition of growth at 10 µM [4]: 89.2% | inhibition of growth at 10 µM [5]: 43.2% | inhibition of growth at 10 µM [6]: 78.9% | inhibition of growth at 10 µM [7]: 83.2% | inhibition of growth at 10 µM [8]: 35.5% | inhibition of growth at 10 µM [9]: 74.5% | inhibition of growth at 10 µM [10]: 66.8% | inhibition of growth at 10 µM [11]: 67.1% | inhibition of growth at 10 µM [12]: < 10% | inhibition of growth at 10 µM [13]: 50.7% | inhibition of growth at 10 µM [14]: < 10% | inhibition of growth at 10 µM [15]: 65.7% | inhibition of growth at 10 µM [16]: 99.5% | inhibition of growth at 10 µM [17]: 79.8% | inhibition of growth at 10 µM [18]: 95% | inhibition of growth at 10 µM [19]: 55.8% | inhibition of growth at 10 µM [20]: 57.4% | inhibition of growth at 10 µM [21]: 38.5% | inhibition of growth at 10 µM [22]: 29.7% | inhibition of growth at 10 µM [23]: 80.4% | inhibition of growth at 10 µM [24]: 60.4% | inhibition of growth at 10 µM [25]: 60.5% | inhibition of growth at 10 µM [26]: 56.1% | RatioGI50 (Cancer cell lines [27]): 2 - 10 | RatioGI50 (Cancer cell lines [28]): 2 - 10 | RatioGI50 (Melanoma cell): 2 - 10 | RatioGI50 (Cancer cell lines [29]): 2 - 10 | RatioGI50 (Cancer cell lines [30]): 2 - 10 | RatioGI50 (Leukemia cell): 2 - 10 | GI50 [31]: 7.9 µM | LC50 (lethal concentration, 50% net cell kill) [31]: > 100 µM | TGI [31]: 63.1 µM | GI50 [32]: 2.4 µM | TGI [32]: 86.5 µM | CC50 ([32]; read-out: LC50 (the source's name)): > 100 µM | GI50 [33]: 6.7 µM | LC50 (50% lethal concentration) [33]: > 100 µM | TGI [33]: 87.9 µM
